Four compounds from ChEMBL document CHEMBL3425440, “ent-Kaurane Diterpenoids from Chinese Liverworts and Their Antitumor Activities through Michael Addition As Detected in Situ by a Fluorescence Probe” (J Med Chem, 2015) can be followed below.

pIC50: −log10 of the molar value.

The test system of the first assay is DU-145. The assay can be described thus: Cytotoxicity against human DU145 cells assessed as cell viability after 24 hrs by MTT assay. It is filed as functional, cell-based. Conditions: DU-145, 24 h. The essentials: (§1)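 Cells grown to about 50−70% confluence at 37 °C, 5% CO2, then exposed to compounds 24 h (DMSO vehicle control, cisplatin positive control). MTT (5 mg/mL stock) added for 4 h, formazan dissolved in DMSO, absorbance read at 570 nm. IC50 derived from percent viability; at least three independent experiments, mean ± SD.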
On the technique in general: Tetrazolium dyes change colour on reduction, which living cells bring about.
The term pIC50 denotes the IC50 on a negative log10 scale, so that one unit is a factor of ten. Take `CC1=C[C@]23C[C@H]1CC[C@H]2[C@@]1(C)[C@H](C[C@H]3O)C(C)(C)CC[C@@H]1O`: the pIC50 was less than 4.30.
Take `C=C1C[C@]23C[C@H]1CC[C@H]2[C@@]1(C)[C@H](C[C@H]3OC(C)=O)C(C)(C)CC[C@@H]1O`: the pIC50 is less than 4.30.
For `C=C1[C@@H]2CC[C@H]3[C@]4(C)CCCC(C)(C)[C@H]4C[C@@H](O)[C@]3(C2)[C@@H]1O`, the pIC50 was less than 4.30.
`C[C@@H]1C(=O)[C@@]23CC[C@@H]4C(C)(C)CCC[C@@]4(C)[C@@H]2[C@@H](O)C[C@@H]1C3`: the pIC50 is less than 4.30.

Tested on in a further assay: not listed separately
Description: Cytotoxicity against human T24 cells assessed as cell viability after 24 hrs by MTT assay. Type of assay: functional, cell-based. Conditions: T-24, 24 h. The gist of the method: as §1
Take `CC1=C[C@]23C[C@H]1CC[C@H]2[C@@]1(C)[C@H](C[C@H]3O)C(C)(C)CC[C@@H]1O`: the pIC50 was less than 4.30.
The same measure, in the same setting: under `C=C1C[C@]23C[C@H]1CC[C@H]2[C@@]1(C)[C@H](C[C@H]3OC(C)=O)C(C)(C)CC[C@@H]1O` stands less than 4.30; under `C=C1[C@@H]2CC[C@H]3[C@]4(C)CCCC(C)(C)[C@H]4C[C@@H](O)[C@]3(C2)[C@@H]1O`, less than 4.30.
On the same count and under the same terms, the same measure for `C[C@@H]1C(=O)[C@@]23CC[C@@H]4C(C)(C)CCC[C@@]4(C)[C@@H]2[C@@H](O)C[C@@H]1C3`: less than 4.30.

The next assay concerns NCI-H1299. The assay can be described thus: Cytotoxicity against human NCI-H1299 cells assessed as cell viability after 24 hrs by MTT assay. Type of assay: functional, cell-based. Conditions: NCI-H1299, 24 h. The essentials:
as §1
With `CC1=C[C@]23C[C@H]1CC[C@H]2[C@@]1(C)[C@H](C[C@H]3O)C(C)(C)CC[C@@H]1O`, the pIC50 was less than 4.30.
Still for that read-out and setting: the same measure for `C=C1C[C@]23C[C@H]1CC[C@H]2[C@@]1(C)[C@H](C[C@H]3OC(C)=O)C(C)(C)CC[C@@H]1O`: less than 4.30; for `C=C1[C@@H]2CC[C@H]3[C@]4(C)CCCC(C)(C)[C@H]4C[C@@H](O)[C@]3(C2)[C@@H]1O`: less than 4.30.
In the case of `C[C@@H]1C(=O)[C@@]23CC[C@@H]4C(C)(C)CCC[C@@]4(C)[C@@H]2[C@@H](O)C[C@@H]1C3`, the pIC50 was less than 4.30.

Tested on in a further assay: not listed separately
The assay can be described thus: Cytotoxicity against human SH-SY5Y cells assessed as cell viability after 24 hrs by MTT assay. It is filed as functional, cell-based.
Conditions: not given
The essentials: as §1
In the case of `CC1=C[C@]23C[C@H]1CC[C@H]2[C@@]1(C)[C@H](C[C@H]3O)C(C)(C)CC[C@@H]1O`, the pIC50 is less than 4.30.
For the compound `C=C1C[C@]23C[C@H]1CC[C@H]2[C@@]1(C)[C@H](C[C@H]3OC(C)=O)C(C)(C)CC[C@@H]1O`, the pIC50 is less than 4.30.
Consider `C=C1[C@@H]2CC[C@H]3[C@]4(C)CCCC(C)(C)[C@H]4C[C@@H](O)[C@]3(C2)[C@@H]1O`, for which the pIC50 was less than 4.30.
As to `C[C@@H]1C(=O)[C@@]23CC[C@@H]4C(C)(C)CCC[C@@]4(C)[C@@H]2[C@@H](O)C[C@@H]1C3`, the pIC50 was less than 4.30.

Another assay has as its system MDA-MB-231. The assay can be described thus: Cytotoxicity against human MDA-MB-231 cells assessed as cell viability after 24 hrs by MTT assay. It is filed as functional, cell-based. Conditions: MDA-MB-231, 24 h. The essentials:
as §1
As for `CC1=C[C@]23C[C@H]1CC[C@H]2[C@@]1(C)[C@H](C[C@H]3O)C(C)(C)CC[C@@H]1O`, the pIC50 was less than 4.30.
As for `C=C1C[C@]23C[C@H]1CC[C@H]2[C@@]1(C)[C@H](C[C@H]3OC(C)=O)C(C)(C)CC[C@@H]1O`, the pIC50 was less than 4.30.
Regarding `C=C1[C@@H]2CC[C@H]3[C@]4(C)CCCC(C)(C)[C@H]4C[C@@H](O)[C@]3(C2)[C@@H]1O`, the pIC50 was less than 4.30.
As for `C[C@@H]1C(=O)[C@@]23CC[C@@H]4C(C)(C)CCC[C@@]4(C)[C@@H]2[C@@H](O)C[C@@H]1C3`, the pIC50 is less than 4.30.

Tested on in another assay: not listed separately
The assay can be described thus: Cytotoxicity against human Saos2 cells assessed as cell viability after 24 hrs by MTT assay. Conditions: SAOS-2, 24 h. It is filed as functional, cell-based. The gist of the method:
as §1
For the compound `CC1=C[C@]23C[C@H]1CC[C@H]2[C@@]1(C)[C@H](C[C@H]3O)C(C)(C)CC[C@@H]1O`, the pIC50 is less than 4.30.
For `C=C1C[C@]23C[C@H]1CC[C@H]2[C@@]1(C)[C@H](C[C@H]3OC(C)=O)C(C)(C)CC[C@@H]1O`, the pIC50 is less than 4.30.
For the compound `C=C1[C@@H]2CC[C@H]3[C@]4(C)CCCC(C)(C)[C@H]4C[C@@H](O)[C@]3(C2)[C@@H]1O`, the pIC50 is less than 4.30.
Consider `C[C@@H]1C(=O)[C@@]23CC[C@@H]4C(C)(C)CCC[C@@]4(C)[C@@H]2[C@@H](O)C[C@@H]1C3`, for which the pIC50 was less than 4.30.

Tested on in the next assay: not listed separately
Description: Cytotoxicity against human SKOV3 cells assessed as cell viability after 24 hrs by MTT assay. It is filed as functional, cell-based. Conditions: SK-OV-3, 24 h. The essentials:
as §1
With `CC1=C[C@]23C[C@H]1CC[C@H]2[C@@]1(C)[C@H](C[C@H]3O)C(C)(C)CC[C@@H]1O`, the pIC50 is less than 4.30.
Same read-out and setting: under `C=C1C[C@]23C[C@H]1CC[C@H]2[C@@]1(C)[C@H](C[C@H]3OC(C)=O)C(C)(C)CC[C@@H]1O` stands less than 4.30; under `C=C1[C@@H]2CC[C@H]3[C@]4(C)CCCC(C)(C)[C@H]4C[C@@H](O)[C@]3(C2)[C@@H]1O`, less than 4.30; under `C[C@@H]1C(=O)[C@@]23CC[C@@H]4C(C)(C)CCC[C@@]4(C)[C@@H]2[C@@H](O)C[C@@H]1C3`, less than 4.30.

Tested on in the next assay: not listed separately
The assay can be described thus: Cytotoxicity against human A172 cells assessed as cell viability after 24 hrs by MTT assay. Type of assay: functional, cell-based. Conditions: A 172, 24 h. The essentials:
as §1
Take `CC1=C[C@]23C[C@H]1CC[C@H]2[C@@]1(C)[C@H](C[C@H]3O)C(C)(C)CC[C@@H]1O`: the pIC50 was less than 4.30.
As for `C=C1C[C@]23C[C@H]1CC[C@H]2[C@@]1(C)[C@H](C[C@H]3OC(C)=O)C(C)(C)CC[C@@H]1O`, the pIC50 is less than 4.30.
Regarding `C=C1[C@@H]2CC[C@H]3[C@]4(C)CCCC(C)(C)[C@H]4C[C@@H](O)[C@]3(C2)[C@@H]1O`, the pIC50 was less than 4.30.
As to `C[C@@H]1C(=O)[C@@]23CC[C@@H]4C(C)(C)CCC[C@@]4(C)[C@@H]2[C@@H](O)C[C@@H]1C3`, the pIC50 is less than 4.30.

Tested on in another assay: not listed separately
Description: Cytotoxicity against human HL60 cells assessed as cell viability after 24 hrs by MTT assay. Conditions: HL-60, 24 h. It is filed as functional, cell-based. The gist of the method:
as §1
For the compound `CC1=C[C@]23C[C@H]1CC[C@H]2[C@@]1(C)[C@H](C[C@H]3O)C(C)(C)CC[C@@H]1O`, the pIC50 is less than 4.30.
On the same count and under the same terms, under `C=C1C[C@]23C[C@H]1CC[C@H]2[C@@]1(C)[C@H](C[C@H]3OC(C)=O)C(C)(C)CC[C@@H]1O` stands less than 4.30.
`C=C1[C@@H]2CC[C@H]3[C@]4(C)CCCC(C)(C)[C@H]4C[C@@H](O)[C@]3(C2)[C@@H]1O`: the pIC50 is less than 4.30.
Take `C[C@@H]1C(=O)[C@@]23CC[C@@H]4C(C)(C)CCC[C@@]4(C)[C@@H]2[C@@H](O)C[C@@H]1C3`: the pIC50 was less than 4.30.

Tested on in a further assay: not listed separately
The assay can be described thus: Cytotoxicity against human RWPE1 cells assessed as cell viability after 24 hrs by MTT assay. It is filed as cell-based. Conditions: RWPE-1, 24 h. The gist of the method: as §1
Consider `CC1=C[C@]23C[C@H]1CC[C@H]2[C@@]1(C)[C@H](C[C@H]3O)C(C)(C)CC[C@@H]1O`, for which the pIC50 is less than 4.30.
Consider `C=C1C[C@]23C[C@H]1CC[C@H]2[C@@]1(C)[C@H](C[C@H]3OC(C)=O)C(C)(C)CC[C@@H]1O`, for which the pIC50 was less than 4.30.
As for `C=C1[C@@H]2CC[C@H]3[C@]4(C)CCCC(C)(C)[C@H]4C[C@@H](O)[C@]3(C2)[C@@H]1O`, the pIC50 was less than 4.30.
On to `C[C@@H]1C(=O)[C@@]23CC[C@@H]4C(C)(C)CCC[C@@]4(C)[C@@H]2[C@@H](O)C[C@@H]1C3`, for which the negative logarithm of the IC50 (pIC50) was less than 4.30.

The subject of another assay is LNCaP. The assay can be described thus: Cytotoxicity against human LNCAP cells assessed as cell viability after 24 hrs by MTT assay. Type of assay: functional, cell-based.
Conditions: not given
The essentials:
as §1
Consider `CC1=C[C@]23C[C@H]1CC[C@H]2[C@@]1(C)[C@H](C[C@H]3O)C(C)(C)CC[C@@H]1O`, for which the pIC50 was less than 4.30.
On the same count and under the same terms, the same measure for `C=C1C[C@]23C[C@H]1CC[C@H]2[C@@]1(C)[C@H](C[C@H]3OC(C)=O)C(C)(C)CC[C@@H]1O`: less than 4.30; for `C=C1[C@@H]2CC[C@H]3[C@]4(C)CCCC(C)(C)[C@H]4C[C@@H](O)[C@]3(C2)[C@@H]1O`: less than 4.30.
With `C[C@@H]1C(=O)[C@@]23CC[C@@H]4C(C)(C)CCC[C@@]4(C)[C@@H]2[C@@H](O)C[C@@H]1C3`, the pIC50 was less than 4.30.

Another assay concerns LoVo. Description: Cytotoxicity against human LoVo cells assessed as cell viability after 24 hrs by MTT assay. It is filed as functional, cell-based.
Conditions: not given
The gist of the method:
as §1
Consider `CC1=C[C@]23C[C@H]1CC[C@H]2[C@@]1(C)[C@H](C[C@H]3O)C(C)(C)CC[C@@H]1O`, for which the pIC50 is less than 4.30.
In the case of `C=C1C[C@]23C[C@H]1CC[C@H]2[C@@]1(C)[C@H](C[C@H]3OC(C)=O)C(C)(C)CC[C@@H]1O`, the pIC50 is less than 4.30.
For `C=C1[C@@H]2CC[C@H]3[C@]4(C)CCCC(C)(C)[C@H]4C[C@@H](O)[C@]3(C2)[C@@H]1O`, the pIC50 is less than 4.30.
For the compound `C[C@@H]1C(=O)[C@@]23CC[C@@H]4C(C)(C)CCC[C@@]4(C)[C@@H]2[C@@H](O)C[C@@H]1C3`, the pIC50 is less than 4.30.

A further assay deals with K562. Description: Cytotoxicity against human K562 cells assessed as cell viability after 24 hrs by MTT assay. Conditions: K562, 24 h. Type of assay: functional, cell-based. The gist of the method: as §1
Consider `CC1=C[C@]23C[C@H]1CC[C@H]2[C@@]1(C)[C@H](C[C@H]3O)C(C)(C)CC[C@@H]1O`, for which the pIC50 was less than 4.30.
Take `C=C1C[C@]23C[C@H]1CC[C@H]2[C@@]1(C)[C@H](C[C@H]3OC(C)=O)C(C)(C)CC[C@@H]1O`: the pIC50 is less than 4.30.
With `C=C1[C@@H]2CC[C@H]3[C@]4(C)CCCC(C)(C)[C@H]4C[C@@H](O)[C@]3(C2)[C@@H]1O`, the pIC50 is less than 4.30.
Consider `C[C@@H]1C(=O)[C@@]23CC[C@@H]4C(C)(C)CCC[C@@]4(C)[C@@H]2[C@@H](O)C[C@@H]1C3`, for which the pIC50 is less than 4.30.

Tested on in the next assay: not listed separately
The assay can be described thus: Cytotoxicity against human PC3 cells assessed as cell viability after 24 hrs by MTT assay. Conditions: PC-3, 24 h. It is filed as functional, cell-based. The essentials:
as §1
Regarding `CC1=C[C@]23C[C@H]1CC[C@H]2[C@@]1(C)[C@H](C[C@H]3O)C(C)(C)CC[C@@H]1O`, the pIC50 is less than 4.30.
Regarding `C=C1C[C@]23C[C@H]1CC[C@H]2[C@@]1(C)[C@H](C[C@H]3OC(C)=O)C(C)(C)CC[C@@H]1O`, the pIC50 was less than 4.30.
Regarding `C=C1[C@@H]2CC[C@H]3[C@]4(C)CCCC(C)(C)[C@H]4C[C@@H](O)[C@]3(C2)[C@@H]1O`, the pIC50 is less than 4.30.
Regarding `C[C@@H]1C(=O)[C@@]23CC[C@@H]4C(C)(C)CCC[C@@]4(C)[C@@H]2[C@@H](O)C[C@@H]1C3`, the pIC50 is less than 4.30.
